Consider seven compounds from ChEMBL document CHEMBL3102810, “Alkylamino derivatives of pyrazinamide: synthesis and antimycobacterial evaluation” (Bioorg Med Chem Lett, 2014).

One may read the MIC as the lowest concentration found to suppress growth. Read a high MIC as weaker potency.

In data set [1] the test system is Enterococcus sp. Put plainly: Antibacterial activity against Enterococcus sp. J 14365/08 after 24 to 48 hrs by microdilution broth method. The class given is functional, organism-based. The gist of the method:
(§1)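 Antibacterial screen with compound concentrations up to a highest level of 500 µM. Results expressed as MIC in µM.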
Background: Broth dilution looks for growth in wells or tubes with falling amounts of substance.

The subject of data set [2] is Aspergillus fumigatus. Put plainly: Antifungal activity against Aspergillus fumigatus 231 after 72 to 120 hrs by microdilution broth method. The class given is functional, organism-based.
For data set [3], the system named is Mycobacterium avium. Put plainly: Antimycobacterial activity against pyrazinamide-resistant Mycobacterium avium CNCTC My 80/72 after 5 days by microplate alamar blue assay. The class given is functional. To be noted: CNCTC My 80/72, 120 h. The gist of the method: (§2)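 Microplate alamar blue assay run at pH 5.6, using conditions optimized for pyrazinamide. Strains came from the Czech National Collection of Type Cultures. MIC was read in µg/mL and converted to µM using molecular weight.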

For data set [4], the system named is Klebsiella pneumoniae. Put plainly: Antibacterial activity against Klebsiella pneumoniae D 11750/08 after 24 to 48 hrs by microdilution broth method. It is filed as functional, organism-based. The essentials:
as §1

Data set [5] relates to Mycobacterium avium. Briefly: Antimycobacterial activity against pyrazinamide-resistant Mycobacterium avium CNCTC My 152/73 after 5 days by microplate alamar blue assay. The settings on record: CNCTC My 152/73, 120 h. The class given is functional. The essentials: as §2
Data set [6] has as its system Staphylococcus aureus. Briefly: Antibacterial activity against Staphylococcus aureus CCM 4516/08 after 24 to 48 hrs by microdilution broth method. It is filed as functional, organism-based. The essentials: as §1
Data set [7] concerns Mycobacterium kansasii. Put plainly: Antimycobacterial activity against pyrazinamide-resistant Mycobacterium kansasii CNCTC My 235/80 after 5 days by microplate alamar blue assay. It is filed as functional. To be noted: CNCTC My 235/80, 120 h. The essentials: as §2
Background: The colour change of resazurin is a common sign of viable cells or microbes.

In data set [8] the test system is Staphylococcus epidermidis. Briefly: Antibacterial activity against Staphylococcus epidermidis H 6966/08 up to 500 uM after 24 to 48 hrs by microdilution broth method. The class given is functional, organism-based. The gist of the method:
as §1

The subject of data set [9] is Pseudomonas aeruginosa. Briefly: Antibacterial activity against Pseudomonas aeruginosa CCM 1961 after 24 to 48 hrs by microdilution broth method. The class given is functional, organism-based. The gist of the method: as §1
The test system of data set [10] is Mycobacterium tuberculosis. Briefly: Antimycobacterial activity against Mycobacterium tuberculosis H37Rv CNCTC My 331/88 after 5 days by microplate alamar blue assay. It is filed as functional. The settings on record: H37Rv CNCTC My 331/88, 120 h. The gist of the method:
as §2

Data set [11] relates to Candida tropicalis. Briefly: Antifungal activity against Candida tropicalis 156 after 72 to 120 hrs by microdilution broth method. The class given is functional, organism-based.
Data set [12] concerns Pichia kudriavzevii. Briefly: Antifungal activity against Candida krusei E28 after 72 to 120 hrs by microdilution broth method. It is filed as functional, organism-based.
For data set [13], the system named is Staphylococcus epidermidis. Put plainly: Antibacterial activity against methicillin-resistant Staphylococcus epidermidis H 5996/08 after 24 to 48 hrs by microdilution broth method. It is filed as functional, organism-based.
Data set [14] relates to Trichophyton mentagrophytes. Briefly: Antifungal activity against Trichophyton mentagrophytes 445 after 72 to 120 hrs by microdilution broth method. The class given is functional, organism-based.
In data set [15] the test system is Staphylococcus epidermidis. Put plainly: Antibacterial activity against Staphylococcus epidermidis H 6966/08 after 48 hrs by microdilution broth method. The class given is functional. The essentials: as §1
Data set [16] concerns Trichophyton mentagrophytes. Put plainly: Antifungal activity against Trichophyton mentagrophytes after 72 to 120 hrs by microdilution broth method. The class given is functional, organism-based.
The subject of data set [17] is Lichtheimia corymbifera. Briefly: Antifungal activity against Absidia corymbifera 272 after 72 to 120 hrs by microdilution broth method. It is filed as functional, organism-based.
Data set [18] deals with Klebsiella pneumoniae. Put plainly: Antibacterial activity against ESBL positive Klebsiella pneumoniae J 14368/08 after 24 to 48 hrs by microdilution broth method. It is filed as functional, organism-based. The essentials: as §1
A short description of data set [19]: Lipophilicity, log K of the compound by HPLC analysis. The class given is physicochemical.
The test system of data set [20] is Escherichia coli. Briefly: Antibacterial activity against Escherichia coli CCM 4517 after 24 to 48 hrs by microdilution broth method. The class given is functional, organism-based. The gist of the method:
as §1

In data set [21] the test system is Nakaseomyces glabratus. Put plainly: Antifungal activity against Candida glabrata 20/I after 72 to 120 hrs by microdilution broth method. It is filed as functional, organism-based.
The test system of data set [22] is Candida albicans. Put plainly: Antifungal activity against Candida albicans ATCC 44859 after 72 to 120 hrs by microdilution broth method. It is filed as functional, organism-based.
For data set [23], the system named is Trichosporon asahii. Briefly: Antifungal activity against Trichosporon asahii 1188 after 72 to 120 hrs by microdilution broth method. The class given is functional, organism-based.

≈ marks a conversion by molar mass, not a printed value. Calls of active or inactive are those of the source. The calls are words filed in the database; no cut-off is given here.

Take `CCNc1cncc(C(N)=O)n1`: the result in data set [1], in data set [2], in data set [4], in [6], in [8] and in data set [9] was inactive. Further, the result in data set [11], in [12], in data set [13], in data set [14], in data set [15] and in data set [16] was inactive. For the same compound, the result in data set [17], in [18], in data set [20], in data set [21], in [22] and in data set [23] was inactive. The MIC in data set [3], in data set [5], in data set [7] and in [10] was above 100 µg/mL each time. Also, the “log K” value in data set [19] was -0.6318.
With `CCCCNc1cnc(C(N)=O)cn1`, the result in [1], in data set [2], in [4], in data set [6], in data set [8] and in [9] was inactive. For the same compound, the result in data set [11], in data set [12], in data set [13], in data set [14], in data set [15] and in data set [16] was inactive. Further, the result in [17], in [18], in data set [20], in [21], in data set [22] and in data set [23] was inactive. Besides, the MIC in data set [3], in [5], in [7] and in [10] was above 100 µg/mL in each case. Further, the “log K” value in data set [19] was -0.191.
As to `CCNc1cnc(C(N)=O)cn1`, the outcome in [1], in [2], in [4], in data set [6], in data set [8] and in [9] was inactive. The outcome in data set [11], in [12], in [13], in [14], in [15] and in data set [16] was inactive. The result in data set [17], in data set [18], in data set [20], in [21], in data set [22] and in [23] was inactive. Also, the MIC in data set [3], in data set [5], in data set [7] and in [10] was above 100 µg/mL throughout. The “log K” value in data set [19] was -0.552.
`CCCCCNc1cnc(C(N)=O)cn1`: the outcome in [1], in [2], in [4], in data set [6], in data set [8] and in data set [9] was inactive. Also, the result in data set [11], in [12], in data set [13], in data set [14], in [15] and in data set [16] was inactive. Further, the result in [17], in data set [18], in data set [20], in [21], in data set [22] and in data set [23] was inactive. Further, the MIC in data set [3], in data set [5], in [7] and in [10] was above 100 µg/mL each time. In addition, the “log K” value in data set [19] is reported as 0.0181.
With `NC(=O)c1cncc(NCCc2ccccc2)n1`, the outcome in data set [1], in data set [2], in data set [4], in data set [6], in data set [8] and in data set [9] was inactive. In addition, the outcome in data set [11], in data set [12], in [13], in data set [14], in [15] and in [16] was inactive. Moreover, the result in data set [17], in data set [18], in [20], in data set [21], in data set [22] and in [23] was inactive. Moreover, the MIC in data set [3], in data set [5], in data set [7] and in [10] was above 100 µg/mL in each case. Besides, the “log K” value in data set [19] is reported as -0.0986.
For the compound `NC(=O)c1cncc(NCCCc2ccccc2)n1`, the result in data set [1], in data set [2], in data set [4], in [6], in [8] and in data set [9] was inactive. For the same compound, the result in data set [11], in data set [12], in [13], in data set [14], in data set [15] and in data set [16] was inactive. Moreover, the result in [17], in data set [18], in [20], in data set [21], in data set [22] and in [23] was inactive. The MIC in [3], in data set [5], in data set [7] and in [10] was above 100 µg/mL throughout. Moreover, the “log K” value in data set [19] is given as 0.0741.
As for `CCCCCCNc1cnc(C(N)=O)cn1`, the result in data set [1], in [2], in [4], in data set [6], in [8] and in data set [9] was inactive. In addition, the result in data set [11], in data set [12], in [13], in data set [14], in data set [15] and in [16] was inactive. For the same compound, the outcome in data set [17], in [18], in [20], in data set [21], in [22] and in data set [23] was inactive. For the same compound, the MIC is above 100 µg/mL in data set [3], above 100 µg/mL in data set [5], 100 µg/mL (≈ 450 µM) in data set [7] and 225 µM in [10]. In addition, the “log K” value in data set [19] is recorded as 0.2389.
